Calls of active or inactive are those of the source.
Legend:
[1] = test system: BV-2; assay: Antineuroinflammatory activity in […] cells assessed as inhibition of LPS-induced nitric oxide production at 5 to 20 uM treated 30 mins before LPS challenge measured after 24 hrs by Griess reaction; format: functional, cell-based
Outline: (§1)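 BV-2 cells at 3 × 10⁴ cells/well in DMEM with 5% FBS at 37 °C, 5% CO₂. Cells were pretreated 30 min, then given LPS 100 ng/ml for 24 h. Supernatant was mixed 1:1 with Griess reagent (1% sulfanilamide, 0.1% naphthylethylenediamine in 5% phosphoric acid). Absorbance at 570 nm was read after 10 min against a sodium nitrite standard.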

[2] = test system: BV-2; assay: Antineuroinflammatory activity in […] cells assessed as inhibition of LPS-induced TNFalpha production treated 30 mins before LPS challenge measured after 24 hrs by ELISA; format: functional, cell-based
Outline: (§2)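 BV-2 cells plated at 1.5 × 10⁶ cells/well and pretreated for 30 min. Cells were then exposed to LPS 100 ng/ml for 24 h. IL-1β and TNF-α in culture medium were quantified by immunoassay kit. Mean ± S.E.M. of three independent experiments.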

[3] = test system: BV-2; assay: Antineuroinflammatory activity in […] cells assessed as inhibition of LPS-induced PGE2 production at 5 to 20 uM treated 30 mins before LPS challenge measured after 24 hrs by competitive enzyme immunoassay; format: functional, cell-based
Outline: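 BV-2 cells plated at 1.5 × 10⁶ cells/well and pretreated with 5, 10 or 20 µM for 30 min. LPS 100 ng/ml was then added for 24 h. PGE₂ in medium was measured by competitive enzyme immunoassay kit. Mean ± S.E.M. of three independent experiments.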

[4] = test system: N2a; assay: Antineuroinflammatory activity in LPS-stimulated […] cells in conditioned media assessed as inhibition of […] cell death treated 30 mins before LPS challenge measured after 24 hrs by MTT assay; format: functional, cell-based
Outline: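 BV-2 cells (DMEM, 5% FBS) pretreated with 5, 10 or 20 µM for 30 min, then LPS 100 ng/ml for 24 h. Conditioned media were transferred to N2a cells (DMEM, 10% FBS) for 24 h, and N2a viability was read by MTT. Mean ± S.E.M. of three independent experiments; one-way ANOVA with Tukey post test.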

[5] = test system: N2a; assay: Antineuroinflammatory activity in LPS-stimulated […] cells in conditioned media assessed as inhibition of caspase-3 activation in […] cells treated 30 mins before LPS challenge measured at 5 to 20 uM after 24 hrs by Western blot analysis; format: functional, cell-based
Outline: (§3)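 BV-2 cells pretreated with 5, 10 or 20 µM for 30 min, then LPS 100 ng/ml for 24 h. Conditioned media were collected and applied to N2a cells for 24 h. Lysates were run on 8–12% SDS-PAGE and transferred to nitrocellulose. Blots were probed 12 h with primary antibodies (cleaved caspase-3, Bax, Bcl-2), then HRP secondary 1 h at room temperature, ECL detection and densitometry. Mean ± S.E.M. of three independent experiments.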

[6] = test system: N2a; assay: Antineuroinflammatory activity in LPS-stimulated […] cells in conditioned media assessed as inhibition of DNA fragmentation in […] cells treated 30 mins before LPS challenge measured after 24 hrs by Gel electrophoresis; format: functional, cell-based
Outline: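 BV-2 cells pretreated with 5, 10 or 20 µM for 30 min, then stimulated with LPS 100 ng/ml for 24 h. Conditioned media were applied to N2a cells for 24 h. Cells were scraped and pelleted at 7500 rpm for 5 min. DNA fragmentation was resolved by gel electrophoresis alongside vehicle CM and LPS-with-vehicle CM lanes.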

[7] = test system: BV-2; assay: Antineuroinflammatory activity in […] cells assessed as inhibition of LPS-induced iNOS expression at 5 to 20 uM after 6 hrs by Western blot analysis; format: functional, cell-based
Outline: (§4)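 BV-2 cells exposed to LPS 100 ng/ml with or without 5–20 µM for 6 h. Lysates were run on 8–12% SDS-PAGE and transferred to nitrocellulose. Blots were probed 12 h for iNOS or COX-2, then HRP secondary 1 h at room temperature, ECL detection and densitometry. Three independent experiments.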

[8] = test system: BV-2; assay: Cytotoxicity against LPS-induced […] cells assessed as cell viability after 24 hrs by MTT assay; format: cell-based; details: bv-2, 24 h
Outline: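 BV-2 viability measured by MTT after 30 min pretreatment with 5, 10 or 20 µM, followed by LPS 100 ng/ml for 24 h. Mean ± S.E.M. of three independent experiments.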

[9] = test system: MAP kinase p38 (Mus musculus); assay: Inhibition of LPS-induced p38 kinase phosphorylation in mouse BV2 cells after 30 mins by Western blot analysis; details: BV-2
[10] = test system: N2a; assay: Antineuroinflammatory activity in LPS-stimulated […] cells in conditioned media assessed as recovery of Bcl-2 expression in […] cells treated 30 mins before LPS challenge measured at 5 to 20 uM after 24 hrs by Western blot analysis; format: functional, cell-based; outline: as §3
[11] = test system: N2a; assay: Antineuroinflammatory activity in LPS-stimulated […] cells in conditioned media assessed as inhibition of Bax expression in […] cells treated 30 mins before LPS challenge measured at 5 to 20 uM after 24 hrs by Western blot analysis; format: functional, cell-based; outline: as §3
[12] = test system: BV-2; assay: Antineuroinflammatory activity in […] cells assessed as inhibition of LPS-induced IL-1beta production treated 30 mins before LPS challenge measured after 24 hrs by ELISA; format: functional, cell-based; outline: as §2
[13] = test system: BV-2; assay: Antineuroinflammatory activity in […] cells assessed as inhibition of LPS-induced nitric oxide production at 10 uM treated 30 mins before LPS challenge measured after 24 hrs by Griess reaction; format: functional; outline: as §1
[14] = test system: c-Jun N-terminal kinase, JNK (Mus musculus); assay: Inhibition of LPS-induced JNK kinase phosphorylation in mouse BV2 cells after 30 mins by Western blot analysis; details: BV-2
[15] = test system: BV-2; assay: Inhibition of LPS-induced ERK kinase phosphorylation in […] cells after 30 mins by Western blot analysis; format: cell-based
Outline: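 BV-2 cells exposed to LPS 100 ng/ml with or without 5–20 µM for 30 min. Lysates were run on 8–12% SDS-PAGE and transferred to nitrocellulose. Blots were probed 12 h for phospho-p38, -JNK or -ERK, then HRP secondary 1 h at room temperature, ECL detection and densitometry.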

[16] = test system: BV-2; assay: Antineuroinflammatory activity in […] cells assessed as inhibition of LPS-induced COX2 expression at 5 to 20 uM after 6 hrs by Western blot analysis; format: functional, cell-based; outline: as §4

CCOC(=O)C1=C(C)NC(=O)NC1c1cccc(Oc2ccccc2)c1 (stereo not drawn)
active: inhibition [1]

CCOC(=O)C1=C(C)NC(=O)NC1c1cc(Cl)ccc1O (stereo not drawn)
active: inhibition [1]

CCOC(=O)C1=C(C)NC(=S)NC1c1cccc(Oc2ccccc2)c1 (stereo not drawn)
51%: inhibition at 10 µM ([13]; Mus musculus, BV-2, read-out: INH)
Non-toxic: Activity [8]
active: inhibition [2] Dose-dependent effect | inhibition [3] | inhibition [4] | inhibition [5] | inhibition [6] | inhibition [7] | inhibition [9] Dose-dependent effect | Activity [10] | inhibition [11] | inhibition [12] Dose-dependent effect | inhibition [14] Dose-dependent effect | inhibition [15] Dose-dependent effect | inhibition [16]

O=c1cc(-c2ccccc2)oc2cc(O)cc(O)c12
active: inhibition [13]

Source: ChEMBL document CHEMBL2062448, “A substituted 3,4-dihydropyrimidinone derivative (compound D22) prevents inflammation mediated neurotoxicity; role in microglial activation in BV-2 cells” (Bioorg Med Chem Lett, 2012)
